# Screening results from PubChem.
# Only some compounds are listed: those with a hit (about 5.8% of all), similar ones and a draw of the others.
# GASC1 inh – inhibitors of human demethylase GASC-1 KDM4C; GST-KDM4C 2-372, H3K9me3 peptide, LANCE TR-FRET; inhibition, % at 12.5 µM; 0.15% of 96,000 active; AID 720574;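 active means mean replicate inhibition above about 25%, with at least 55% of replicates also reaching it, limit read from the data, passing the limit was not always enough; inconclusive means only one of those two conditions met; inactive means neither condition met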
#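 Material: GST-tagged GASC-1 (JMJD2C) catalytic fragment, aa 2-372 / Quantity: enzyme final amount 10 nM / Medium: HEPES buffer, pH 7.5, plus ascorbate / Doses: one test concentration per compound / Incubation: 30 min reaction, 60 min detection, RT / Measured by: LANCE TR-FRET / Read-out: inhibition from TR-FRET ratio decrease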
# T cruzi growth-1 – blocks T. cruzi growth in NIH3T3 culture | T. cruzi beta-gal in NIH3T3, GalScreen luminescence, 90 h | inhibition, % at 8.34 µM | 5.9% of 77,000 active;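 active means mean inhibition above about 93%, with at least 55% of replicates each passing it, limit read from the data, passing the limit was not always enough; inconclusive means only one of those two conditions holds; inactive means neither condition holds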
# Pf Dd2 growth – P. falciparum Dd2 growth inhibition; SYBR Green, 72 h; active compounds read low; activity change, % at 10 µM; 2.3% of 94,000 active; AID 1159554; in the data active means activity change below about -80%; inconclusive means no clear call, values can overlap the other calls
# IDH1 R132H inh – IDH1 R132H (human) inhibition; IDH1 R132H reductase, diaphorase/resazurin fluorescence, 60 min; 0.18% of 70,000 active; inhibition, % at 10 µM; in the data active means inhibition above about 34%; inconclusive means no clear call, values can overlap the other calls; inactive means below about 11%;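 further: 0% = DMSO and 100% = no enzyme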
# Target sequence (O75874 whole entry R132H): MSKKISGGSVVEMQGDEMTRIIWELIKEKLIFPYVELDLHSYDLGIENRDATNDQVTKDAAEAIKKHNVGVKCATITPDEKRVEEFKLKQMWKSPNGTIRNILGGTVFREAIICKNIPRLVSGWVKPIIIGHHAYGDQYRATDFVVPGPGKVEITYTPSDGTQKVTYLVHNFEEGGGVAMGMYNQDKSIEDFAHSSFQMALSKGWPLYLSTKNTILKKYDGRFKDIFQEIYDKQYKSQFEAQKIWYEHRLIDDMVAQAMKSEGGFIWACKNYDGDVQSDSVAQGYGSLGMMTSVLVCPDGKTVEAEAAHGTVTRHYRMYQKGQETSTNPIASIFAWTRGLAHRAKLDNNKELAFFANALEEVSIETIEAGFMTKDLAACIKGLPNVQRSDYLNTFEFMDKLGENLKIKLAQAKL
# T cruzi growth-2 – blocks T. cruzi growth in NIH3T3 host cells; shares compounds with T cruzi growth-1; T. cruzi beta-gal in NIH3T3, GalScreen luminescence, 90 h; inhibition, % at 8.35 µM; 72% of 5,600 active; AID 651739;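 active means mean replicate inhibition above about 95% and at least 55% of replicates individually reaching it, limit read from the data; inconclusive means only one of the two criteria is met; inactive means neither criterion is met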
# T cruzi growth-3 – inhibitors of T. cruzi proliferation | inhibition, % at 2.09 µM | shares compounds with T cruzi growth-1 | 21% of 5,600 active | AID 651740 | T. cruzi beta-gal in NIH3T3, GalScreen luminescence, 90 h;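 active means mean inhibition above about 95%, with at least 55% of replicates also reaching it, limit read from the data; inconclusive means meets just one of the two conditions; inactive means meets neither condition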;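 further: plate controls were neutral control median for no effect and positive control median for full effect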
# NIH3T3 tox – NIH/3T3 (mouse) viability loss; shares compounds with T cruzi growth-1; NIH/3T3 viability, CellTiter-Glo ATP luminescence, 90 h; cytotoxicity (signal decrease), % at 8.35 µM; 14% of 5,600 active; AID 651742;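 active means mean signal decrease across replicates above about 35% based on untreated-well scatter, with enough replicates individually passing, limit read from the data; inconclusive means no rule stated though some were filed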;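 further: 0% = median of neutral control wells and 100% = median of positive control wells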
# 3T3 cytotox 2 – cytotoxicity in mouse NIH/3T3 fibroblasts; NIH/3T3 viability, CellTiter-Glo ATP luminescence, 90 h; 56% of 5,600 active; inhibition, % at 24.9 µM; shares compounds with T cruzi growth-1; AID 651744;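 active means mean loss of cell viability signal at or above a set limit, and enough replicates individually reaching it; inconclusive means meets only the mean limit or only the replicate share; inactive means meets neither condition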;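 further: 0% = median of neutral control wells and 100% = median of positive control wells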
# Starred values were filed as active, the others as inactive; u = inconclusive; x = no result given.
SMILES,GASC1 inh,T cruzi growth-1,Pf Dd2 growth,IDH1 R132H inh,T cruzi growth-2,T cruzi growth-3,NIH3T3 tox,3T3 cytotox 2
Cc1ccc(OCC(=O)Oc2cccc(NC3=NS(=O)(=O)c4ccccc43)c2)cc1,x,x,x,4,x,x,x,x
O=C(Nc1ccccc1F)N1CCCCN2[C@H](CO)[C@H](c3ccc(C#Cc4cccnc4)cc3)[C@@H]2C1,0,107*,u,x,110*,78,43*,u
C[C@@H]1CN([C@H](C)CO)C(=O)Cc2cc(NC(=O)Nc3ccc(C(F)(F)F)cc3)ccc2O[C@@H]1CN(C)Cc1ccc(C(=O)Nc2ccccc2N)cc1,-1,u,-14,0,100*,106*,55*,97*
CCNC(=O)[C@@H]1[C@@H](CO)[C@@H]2Cn3c(ccc(-c4ccccc4)c3=O)[C@@H]2N1Cc1ccc2c(c1)OCO2,1,102*,3,x,101*,0,-31,22
C[C@H]1CCCCO[C@H](CN(C)S(=O)(=O)c2cccs2)[C@@H](C)CN([C@@H](C)CO)C(=O)c2cc(NC(=O)Nc3cccc4ccccc34)ccc2O1,2,31,-60,-1,x,x,x,x
CCn1c(SCC(=O)Nc2ccc(C(C)=O)cc2)nnc1-c1cc(Br)ccc1O,x,x,x,0,x,x,x,x
C[C@H]1CN([C@@H](C)CO)S(=O)(=O)c2ccc(C#CC3CC3)cc2O[C@H]1CN(C)Cc1ccccc1F,14,106*,-11,-1,106*,77,11,107*
Cc1ccccc1NC(=O)CSc1nnc(-c2cccc(Cl)c2)n1C,x,x,x,0,x,x,x,x
CCOc1ccc(-n2c(SCC(=O)c3ccccc3)nnc2-c2ccncc2)cc1,x,x,x,-1,x,x,x,x
OC[C@@H]1[C@@H](c2ccc(C#Cc3cccnc3)cc2)[C@H]2CN(Cc3ccccc3F)CCCCN12,-1,104*,-73,x,107*,-1,33,102*
CC(Oc1ccc(Br)cc1)C(=O)NCCN1CCOCC1 (centres undefined),x,x,x,0,x,x,x,x
O=C(CCn1cnc2ccccc2c1=O)Nc1ccccc1Br,x,x,x,1,x,x,x,x
COc1ccc(Nc2nc(NC(C)(C)C)nc(OC)n2)c(OC)c1,x,x,x,0,x,x,x,x
Cc1ccc(S(=O)(=O)Nc2ccc3c(c2)C(=O)N([C@@H](C)CO)C[C@H](C)[C@@H](CN(C)Cc2ccc4c(c2)OCO4)OCCCC[C@H](C)O3)cc1,2,105*,-53,0,102*,55,25,80*
OC[C@H]1Nc2ccc(-c3ccccc3)cc2[C@H]2[C@@H]1CCN2Cc1ccc(F)cc1,1,104*,-76,x,99*,113*,26,105*
COc1ccccc1NC(=O)N1CCCCN2[C@H](C1)[C@H](c1ccc(C#CC3CC3)cc1)[C@@H]2CO,x,100*,-80,x,105*,56,21,30*
C[C@@H]1CN([C@@H](C)CO)S(=O)(=O)c2ccc(C3=CCCCC3)cc2O[C@H]1CN(C)C(=O)C1CCCCC1,0,118*,-46,6,104*,45,9,96*
COC(=O)CNC(=O)c1cn(-c2ccccc2)nc1-c1cc2ccccc2oc1=O,x,x,x,0,x,x,x,x
CCn1c(SCC(=O)Nc2ccc(F)cc2)nnc1-c1cccs1,x,x,x,-1,x,x,x,x
CCCc1cn([C@H]2C[C@@H]3O[C@H](CO)CC[C@@H]3O[C@@H]2CCc2ccc(-c3cccc(OC)c3)cc2)nn1,x,x,-69,x,x,x,x,x
CC(C)CC#Cc1ccc2c(c1)O[C@H](CN(C)C(=O)NC1CCCC1)[C@H](C)CN([C@@H](C)CO)S2(=O)=O,0,120*,10,4,110*,79,20,81*
OC[C@@H]1[C@H](c2ccc(C#Cc3ccccc3)cc2)[C@@H]2CN(CC3CCOCC3)CCCCN12,-1,104*,-12,x,106*,81,32,103*
Cc1ccc(NC(=O)CSc2n[nH]c(CC(C)C)n2)cc1,x,x,x,-1,x,x,x,x
COc1ccc(NC(=O)CN(c2ccc(Br)c(C)c2)S(C)(=O)=O)cc1Cl,x,x,x,-1,x,x,x,x
Cc1noc(C)c1S(=O)(=O)N(C)C[C@H]1OCCCC[C@H](C)Oc2ccc(NS(=O)(=O)c3ccc(Cl)cc3)cc2C(=O)N([C@@H](C)CO)C[C@@H]1C,1,94,-50,x,x,x,x,x
SMILES,GASC1 inh,T cruzi growth-1,Pf Dd2 growth,IDH1 R132H inh,T cruzi growth-2,T cruzi growth-3,NIH3T3 tox,3T3 cytotox 2
CCCNC(=O)C[C@@H]1CC[C@H]2[C@@H](COC[C@H](O)CN2C(=O)Nc2ccccc2OC)O1,0,48,1,x,x,x,x,x
O=C(CC1CC1)N1CC[C@H]2[C@H](CO)Nc3ccc(-c4ccc(F)cc4)cc3[C@H]21,-1,107*,25,x,108*,103*,-18,17
C[C@H](CO)N1C[C@H](C)[C@H](CN(C)Cc2ccc(Oc3ccccc3)cc2)Oc2ccc(NS(=O)(=O)c3ccc(Cl)cc3)cc2C1=O,1,u,-6,x,107*,64,0,104*
COc1ccc([N+](=O)[O-])cc1NC(=O)CN(c1ccc(I)cc1)S(C)(=O)=O,x,x,x,0,x,x,x,x
CC(C)n1c2ccccc2c2nnc(SCC(=O)N3c4ccccc4Sc4ccccc43)nc21,x,x,x,0,x,x,x,x
O=C(Nc1sc2c(c1C(=O)NCc1cccnc1)CCCCC2)c1ccccc1,x,x,x,0,x,x,x,x
C[C@H]1CN([C@@H](C)CO)S(=O)(=O)c2ccc(-c3ccncc3)cc2O[C@@H]1CN(C)Cc1ccncc1,0,100*,-36,x,96*,97*,30,65*
CO[C@H]1CN(C)C(=O)c2cc(NC(=O)c3ccc(-c4ccccc4)cc3)ccc2OC[C@@H](C)NC[C@H]1C,0,x,-78,0,x,x,x,x
O=C(C[C@@H]1CC[C@H]2[C@@H](COC[C@@H](O)CN2Cc2ccc(Oc3ccccc3)cc2)O1)Nc1nccs1,1,117*,-58,x,101*,55,24,97*
O=S(=O)(c1ccccc1F)N1CCCCN2[C@H](C1)[C@H](c1ccc(-c3cccnc3)cc1)[C@@H]2CO,0,100*,24,x,98*,19,16,12
OCCN(CCO)c1nc(-c2ccccc2)nc2sc(-c3ccccc3)cc12,x,x,x,-1,x,x,x,x
C[C@@H]1CN([C@H](C)CO)C(=O)c2cc(NC(=O)Nc3ccc(F)cc3)ccc2O[C@@H](C)CCCCO[C@H]1CN(C)Cc1ccc2c(c1)OCO2,-3,87,-71,2,x,x,x,x
COc1cccc(NC(=O)N(C)C[C@H]2Oc3cc(C#Cc4ccncc4)ccc3S(=O)(=O)N([C@@H](C)CO)C[C@@H]2C)c1,-2,70,-54,x,x,x,x,x
